Test results from ChEMBL document CHEMBL3808369, “Identification of Cyproheptadine as an Inhibitor of SET Domain Containing Lysine Methyltransferase 7/9 (Set7/9) That Regulates Estrogen-Dependent Transcription” (J Med Chem, 2016).
Activity calls are given as the source filed them. The rule behind the calls is not given here.

What was measured:
[1] = target: T1, Histone-lysine N-methyltransferase SETD7 (Homo sapiens, UniProt Q8WTS6); test: Inhibition of recombinant Set7/9 (unknown origin) expressed in Escherichia coli BL21 (DE3) using biotinylated histone H3-derived peptide/SAM as substrate by alphaLISA
T1 sequence (Q8WTS6 whole entry): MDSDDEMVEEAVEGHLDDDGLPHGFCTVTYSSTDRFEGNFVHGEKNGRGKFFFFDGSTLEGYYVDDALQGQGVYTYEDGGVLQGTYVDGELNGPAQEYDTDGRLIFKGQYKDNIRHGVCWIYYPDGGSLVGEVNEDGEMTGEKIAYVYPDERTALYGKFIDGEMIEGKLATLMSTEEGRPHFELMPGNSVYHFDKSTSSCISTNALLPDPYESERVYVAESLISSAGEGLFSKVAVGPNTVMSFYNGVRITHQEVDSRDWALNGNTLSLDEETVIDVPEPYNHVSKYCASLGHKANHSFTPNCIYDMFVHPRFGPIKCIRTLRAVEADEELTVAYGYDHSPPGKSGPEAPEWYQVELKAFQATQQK

[2] = target: T2, Histone-lysine N-methyltransferase SETD7 (Homo sapiens) (UniProt Q8WTS6); test: Inhibition of Set7/9 in human MCF7 cells assessed as suppression of beta-estradiol-induced pS2 mRNA expression at 3 to 10 uM preincubated for 18 hrs followed by beta-estradiol addition measured after 24 hrs by RT-PCR analysis; type: cell-based; settings: in the assay text read “preincubated for 24 hrs” for “preincubated for 18 hrs”
T2 sequence (whole entry): T1 sequence (Q8WTS6 whole entry)
Outline: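 MCF7 cells in estrogen-free medium were treated with compound for 24 h, then with 10 nM β-estradiol plus compound for a further 24 h. pS2 and GAPDH mRNA levels were measured by semiquantitative RT-PCR.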

[3] = target: T2, Histone-lysine N-methyltransferase SETD7 (Homo sapiens); test: Inhibition of Set7/9 in human MCF7 cells assessed as suppression of beta-estradiol-induced ERE promoter activation at 3 to 10 uM preincubated for 18 hrs followed by beta-estradiol addition measured after 24 hrs by luciferase reporter gene assay; type: cell-based
Outline: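 MCF7 cells were switched to estrogen-free medium (phenol red-free RPMI, 10% charcoal-stripped FBS) for 3 days, then transfected with pGL4-3×ERE-TA2 and hRuc-TK. After 6 h, compound was added. After 18 h more, cells received ± 10 nM β-estradiol for 24 h. Dual-luciferase readout: firefly normalized to Renilla, given as fold over unstimulated cells. Four independent assays, SD.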

MCF7 = test: Effect on ERalpha expression in human MCF7 cells at 10 to 100 uM after 48 hrs by immunoblotting analysis; type: functional, cell-based
Outline: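 MCF7 cells were treated with various concentrations for 48 h. Lysates were made in RIPA buffer with protease inhibitors, separated by SDS-PAGE, transferred to PVDF and immunoblotted for ERα with a rabbit polyclonal antibody. Detection was by chemiluminescence.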

[4] = target: T2, Histone-lysine N-methyltransferase SETD7 (Homo sapiens); test: Inhibition of Set7/9 (unknown origin) expressed in Escherichia coli BL21 (DE3) by fluorogenic assay

| SMILES | IC50 [1] [µM] | inhibition [2] | inhibition [3] | Activity (MCF7) | inhibition [4] |
| --- | --- | --- | --- | --- | --- |
| CC(=O)N1CCC(=C2c3ccccc3C=Cc3ccccc32)CC1 | > 100 |  |  |  |  |
| CC/C(=C(\c1ccccc1)c1ccc(OCCN(C)C)cc1)c1ccccc1 |  | Active | Active |  |  |
| Cc1ccc(/C(=C\CN2CCCC2)c2ccccn2)cc1 |  |  |  | inactive | inactive |
| O=C(c1ccc(F)cc1)C1CCN(CCn2c(=O)[nH]c3ccccc3c2=O)CC1 |  |  |  | inactive | inactive |
